Compounds with a hit are over-represented: about 1.5% of the library has one in this group of screens.
ABCB1 inh: inhibitors of human ABCB1 transporter, ABCG2 counter-screen. P08183. CCRF-Adr cells, JC-1 efflux, flow cytometry. inhibition, % at 6.6 µM. 190,000 compounds, 0.067% hits. AID 1326; in the data active means inhibition above about 40%;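 further: 0% = vehicle and 100% = reference inhibitor; higher value means more JC-1 retained so stronger ABCB1 efflux block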
RBBP9 inhibitor: blocks human serine hydrolase RBBP9; recombinant RBBP9, FP-Rh probe fluorescence polarization; inhibition, % at 7.94 µM; 220,000 compounds, 0.2% hits; AID 1515;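 active means inhibition above the campaign mean of all tested compounds plus 3 SD, cut at about 14% in these data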;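 further: plate controls were DMSO wells with RBBP9 for no effect and wells lacking RBBP9 protein for full effect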
Target sequence (O75884 whole entry, looked up): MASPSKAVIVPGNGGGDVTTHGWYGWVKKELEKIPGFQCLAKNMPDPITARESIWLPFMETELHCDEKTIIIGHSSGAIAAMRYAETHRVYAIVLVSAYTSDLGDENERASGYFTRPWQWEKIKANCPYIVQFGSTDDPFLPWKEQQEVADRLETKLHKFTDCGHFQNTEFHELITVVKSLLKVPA
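Test system: recombinant human RBBP9; Timing: 30 min then 45 min, 25 °C; Detection: fluorescence polarization; Control set: RBBP9 with DMSO as uninhibited control, no-protein wells as full inhibition; Compound dosing: one concentration, 7.94 µM nominal, 0.794% DMSO; Probe or stimulus: FP-Rh activity-based probe, 375 nM before mixing.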
EP2 modulator: EP2 receptor (human) modulation. P43116. EP2-expressing cells, cAMP HTRF FRET, PGE2 co-stimulation. induction, % at 25 µM. 260,000 compounds, 0.83% hits;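 active means compounds whose cAMP rise, as percent of the full-agonist control response, exceeds 60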;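 further: rat C6 glioma line stably carrying human EP2 under a CMV promoter; the protocol text gives 20 µM as final concentration; 100% = response of wells given 1 µM PGE2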
EP2 antag: inhibitors of human EP2 prostaglandin E2 receptor. P43116. C6 glioma cells expressing human EP2, cAMP TR-FRET; cells stimulated with saturating PGE2. inhibition, % at 25 µM. 260,000 compounds, 0.52% hits. AID 1422;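 active means percent inhibition above 40 after rounding to a whole number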;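 further: rat C6 glioma host cells with rolipram phosphodiesterase inhibitor present; the protocol text gives 20 µM as final concentration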
ABCG2 inh: blocks JC-1 efflux by human ABCG2 transporter; inhibition, % at 6.6 µM; 190,000 compounds, 0.1% hits; IgMXP3 cells, flow cytometry; Q9UNQ0;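 active means inhibition above 80%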;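 further: 0% = DMSO and 100% = nicardipine control wells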
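Times: 10 min at 25 °C | Test system: Two drug-resistant human cell lines, ABCG2 and ABCB1 | Quantity: 3 million cells/mL final, two lines in 1:1 ratio | Signal: Flow cytometry, 530 nm JC-1 signal | Dosing: Compound at 6.6 µM | Controls: Nicardipine and DMSO wells | Reagent: JC-1 as fluorescent efflux pump substrate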
An asterisk follows results filed as active; ! = not confirmed by another sample.

`Cc1ccc(Nc2nc(NCc3ccco3)c3ccccc3n2)cc1` gave ABCB1 inh 2, RBBP9 inhibitor 2, EP2 modulator -51, EP2 antag 42* and ABCG2 inh 2.
For CC(C)C(=O)N1CCN(c2ccc(NC(=O)c3ccc([N+](=O)[O-])o3)cc2)CC1 the results were ABCB1 inh 0, RBBP9 inhibitor -6, EP2 modulator -77, EP2 antag 12 and ABCG2 inh 0.
COc1cc(N=Nc2cccc(S(N)(=O)=O)c2)c2ccccc2c1N was read as RBBP9 inhibitor 8, EP2 modulator -51 and EP2 antag 79*!.
CN(C)CCCCN1CCc2c(n(C)c3ccccc23)C1=O was read as EP2 modulator -26 and EP2 antag 50*.
Screening CCC(C)Nc1nc(N)c([N+](=O)[O-])c(Nc2cc(OC)ccc2OC)n1 (configuration not stated) returned RBBP9 inhibitor -4, EP2 modulator 36 and EP2 antag 4.
`COc1ccccc1NC(=O)CN1CCN(Cc2ccccc2)CC1` gave ABCB1 inh 1, RBBP9 inhibitor 0, EP2 modulator 8, EP2 antag 8 and ABCG2 inh 2.
`Nc1sc2c(c1C(=O)c1ccc(Cl)cc1)CCC2` gave EP2 modulator 83* and EP2 antag 15.
`Cn1cccc1-c1nc2ccc(NC(=O)c3cccs3)cc2[nH]1` gave ABCB1 inh 0, RBBP9 inhibitor 5, EP2 modulator -12, EP2 antag 48* and ABCG2 inh 1.
For CCc1cccc(C)c1NC(=O)CSc1nnc2c(n1)[nH]c1ccccc12 the results were EP2 modulator -36 and EP2 antag 9.
COC(=O)c1cc(S(=O)(=O)N2CCCCC2)c(Cl)cc1Cl was read as EP2 modulator -14 and EP2 antag 11.
For COc1ccc(-c2nc3ccccc3n2OC(C)C(=O)O)cc1 (configuration not stated) the results were ABCB1 inh 1, RBBP9 inhibitor -7, EP2 modulator 8, EP2 antag 6 and ABCG2 inh 2.
COC(=O)c1ccc(CSc2nc3c(cnn3-c3ccc(C)c(C)c3)c(=O)[nH]2)o1 was read as ABCB1 inh 1, RBBP9 inhibitor -2, EP2 modulator 65*, EP2 antag 10 and ABCG2 inh 6.
Cc1ccc(S(=O)(=O)NCCC(c2ccccc2)c2ccco2)cc1 (configuration not stated) was read as ABCB1 inh 4, RBBP9 inhibitor -5, EP2 modulator 64*, EP2 antag 4 and ABCG2 inh 3.
CCOc1ccc(C(=O)NC(=S)Nc2ncccc2C)cc1Cl was read as EP2 modulator -44 and EP2 antag 9.
Screening Cc1ccccc1C1C(C#N)=C(N)NC(S)=C1C#N (configuration not stated) returned EP2 modulator 71* and EP2 antag 14.
For COC(=O)c1c(NC(=O)c2cccc(OC)c2)sc(C(=O)N2CCCC2)c1C the results were EP2 modulator 7 and EP2 antag 13.
Screening N#CC(C#N)=C1C=CC=CN1/C(=C\c1ccccc1Cl)C(=O)c1ccccc1 returned ABCB1 inh 10, RBBP9 inhibitor -9, EP2 modulator -30, EP2 antag 24 and ABCG2 inh 34.
`Cc1ncc(-c2ccncc2)c(C2CCCN(C(=O)C3CCCO3)C2)n1` (configuration not stated) gave EP2 modulator -20.
`CCOC(=O)c1c(CCl)nc2ccccc2c1-c1ccccc1` gave RBBP9 inhibitor 1, EP2 modulator 87* and EP2 antag 6.
Screening CCCS(=O)(=O)C(=C(Nc1ccc(OC)cc1)Nc1ccc(OC)cc1)S(=O)(=O)CCC returned ABCB1 inh 1, RBBP9 inhibitor -8, EP2 modulator 32, EP2 antag 11 and ABCG2 inh 2.
Cc1ccc(Nc2nc(N)c([N+](=O)[O-])c(NCc3ccccc3)n2)cc1 was read as RBBP9 inhibitor 1, EP2 modulator 74* and EP2 antag 2.
COc1ccc(C(C)=O)cc1CSc1nc2cc(C(=O)O)ccc2c(=O)n1Cc1ccccc1 was read as ABCB1 inh 0, RBBP9 inhibitor -8, EP2 modulator 64*, EP2 antag 12 and ABCG2 inh -3.
For CCOC(=O)c1c(N)nn(C(=O)C(C)C)c1-c1ccccc1 the results were ABCB1 inh 0, RBBP9 inhibitor -1, EP2 modulator 63*, EP2 antag 10 and ABCG2 inh 2.
`O=C(Nc1ccc(N2CCN(C(=O)c3ccccc3)CC2)cc1)c1ccc([N+](=O)[O-])o1` gave ABCB1 inh 0, RBBP9 inhibitor -5, EP2 modulator -48, EP2 antag 49* and ABCG2 inh 1.

High-throughput results: PubChem, several laboratories
